Laboratory results taken from paper PMC2873839 (Bioorganic & medicinal chemistry, 2010).
Entries after “also recorded” stand apart in the source; their conditions may differ.

System: HeLa cells
Test: Confocal microscopy of subcellular distribution / nuclear staining
Format: cell-based
How it was run: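 HeLa grown in MEM alpha with 10% FBS at 37 °C, 5% CO2, seeded at 4000 cells/well on glass bottom, adhered overnight. Test compound 10–100 μM, 37 °C for 2–19 h, in complete or serum-free medium, then HBSS rinse. Confocal: 63x/1.4 oil objective, 1.1 μm optical slice, excitation 488 nm, emission 560+ nm. Dead cells excluded by morphology; percentage with nuclear staining scored.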

Row | Substance | subcellular distribution (10 μM, 2 h) | subcellular distribution (10 μM, 19 h, complete medium) | subcellular distribution (40 μM, 2 h) | percentage of cells with additional nuclear staining (100 μM, 4 h, complete medium) [%] | subcellular distribution (100 μM, 4 h, complete medium)
1 | KSKKQK [Ru-KSKKQK] | only faint punctate luminescence in the cytoplasm and no nuclear staining | same result; also recorded: Punctate staining of the cytoplasm | – | – | –
2 | KKKK [Ru-KKKK] | – | – | only faint luminescence in the cytoplasm | 17 | brighter, punctate cytoplasmic staining; also recorded: punctate staining of the cytoplasm
3 | PKKKRKV [Ru-PKKKRKV] | only faint punctate luminescence in the cytoplasm and no nuclear staining | same result; also recorded: Punctate staining of the cytoplasm | – | – | –
